Source: ChEMBL document CHEMBL3632541, “Synthesis, antileishmanial activity and cytotoxicity of 2,3-diaryl- and 2,3,8-trisubstituted imidazo[1,2-a]pyrazines” (Eur J Med Chem, 2015)
Values after ≈ are worked out from the molar mass of the structure shown. Active and inactive are the calls of the source. The calls are words filed in the database; no cut-off is given here.

Experiments:
[1] = Inhibition of native porcine brain CK1 delta/epsilon using RRKHAAIGpSAYSITA as substrate and [gamma-33P]ATP after 30 mins by scintillation counting; set-up: species or system Sus scrofa
In short: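 Native porcine brain CK1δ/ε, in threefold-diluted buffer A (25 mM Mops pH 7.2, 15 mM MgCl₂, 5 mM EGTA, 1 mM DTT, phosphatase inhibitors). 25 μM CKS peptide substrate, 15 μM [γ-³³P]ATP, 30 min at 30 °C. Stopped on P81 paper, washed in 1% phosphoric acid, counted by scintillation. Blank subtracted; activity as % of the no-inhibitor value; DMSO controls.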

[2] = Cytotoxicity against human H460 cells assessed as growth inhibition after 48 hrs by SRB assay method; type: cell-based, NCI-H460
In short: (§1)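 Cells plated in growth medium and allowed to attach 24 h (37 °C, 5% CO₂). Time-zero plate fixed with TCA. Serial 4-fold dilutions added for 48 h. Cells fixed with cold TCA, stained with 0.2% SRB, dye solubilized in 10 mM Tris pH 10.5, absorbance read at 510 nm. GI50 is 50% absorbance reduction versus solvent controls, by linear regression. K562 counted by Coulter counter instead. 5-FU reference.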

[3] = Cytotoxicity against human HT-29 cells assessed as growth inhibition after 48 hrs by SRB assay method; type: cell-based; in short: as §1
[4] = Cytotoxicity against human MCF7 cells assessed as growth inhibition after 48 hrs by SRB assay method; type: cell-based; in short: as §1
[5] = Cytotoxicity against BALB/c mouse 3T3 clone A31 cells after 48 hrs by SRB assay method; type: cell-based; conditions: A31, 48 h; in short: as §1
[6] = Therapeutic index, ratio of IC50 for BALB/c mouse peritoneal macrophages to IC50 for promastigote form of Leishmania major (MHOM/IL/81/BNI); conditions: read-out: Ratio IC50
[7] = Cytotoxicity against human DU145 cells assessed as growth inhibition after 48 hrs by SRB assay method; type: cell-based, DU-145; in short: as §1
[8] = Therapeutic index, ratio of IC50 for BALB/c mouse 3T3 clone A31 cells to IC50 for promastigote form of Leishmania major (MHOM/IL/81/BNI); type: cell-based; conditions: read-out: Ratio IC50
[9] = Inhibition of Leishmania major CK1.2 using RRKHAAIGpSAYSITA as substrate and [gamma-33P]ATP after 30 mins by scintillation counting
In short: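 Recombinant His-tagged L. major CK1.2 from E. coli, purified on cobalt beads. Assayed as for the porcine enzyme: CKS peptide substrate, 15 μM [γ-³³P]ATP, 30 min at 30 °C, P81 capture and scintillation counting. Activity as % of the no-inhibitor value.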

Leishmania major [10] = assay: Antileishmanial activity against promastigote form of Leishmania major MHOM/IL/81/BNI after 96 hrs by spectrofluorimetric micromethod; type: functional, organism-based
[11] = Cytotoxicity against human HuTu 80 cells assessed as growth inhibition after 48 hrs by SRB assay method; type: cell-based, HuTu80; in short: as §1
[12] = Cytotoxicity against BALB/c mouse peritoneal macrophages assessed as cell viability after 48 hrs by trypan blue dye exclusion method; type: cell-based; conditions: Peritoneal macrophage cell
[13] = Cytotoxicity against human K562 cells assessed as growth inhibition after 48 hrs by Coulter counter cell counting
[14] = Cytotoxicity against human M14 cells assessed as growth inhibition after 48 hrs by SRB assay method; type: cell-based; in short: as §1
Leishmania amazonensis = assay: Antileishmanial activity against axenic amastigote stage of Leishmania amazonensis MHOM/BR/76/LTB-012 by MTT method; type: functional, organism-based
In short: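 Axenic amastigotes, grown in MAA/20 medium at 32 ± 1 °C. IC50 by MTT micromethod; compounds from 10 mM DMSO stocks, DMSO ≤1% final.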

Leishmania major [15] = assay: Antileishmanial activity against amastigote form of Leishmania major MHOM/IL/81/BNI amastigote in Balb/c mouse peritoneal macrophages after 4 days by May-Grunwald-Giemsa staining-based microscopic analysis; type: functional, organism-based; conditions: 96 h
In short: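 Peritoneal macrophages from Balb/c mice, 1.5 10⁵ cell/mL in RPMI 1640 + 15% FBS, left 24 h on glass slides (37 °C, 5% CO₂), then infected 24 h with stationary-phase promastigotes (1.5 × 10⁶/mL). Washed cultures exposed to 100, 10, 1 and 0.1 µM for 4 days. Fixed with methanol, Giemsa-stained. Amastigotes counted in 100 macrophages per duplicate well; IC50 from amastigotes/macrophage. Done twice.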

[16] = Therapeutic index, ratio of IC50 for BALB/c mouse peritoneal macrophages to IC50 for amastigote form of Leishmania major (MHOM/IL/81/BNI) in BALB/c mouse peritoneal macrophages; conditions: read-out: Ratio IC50

| SMILES | IC50 [1] [µM] | GI50 at 48 h [2] [µg/mL] | GI50 at 48 h [3] [µg/mL] | GI50 at 48 h [4] [µg/mL] | IC50 [5] [µM] | selectivity ratio [6] | GI50 at 48 h [7] [µg/mL] | selectivity ratio [8] | IC50 [9] [µM] | IC50 (Leishmania major [10]) [µM] | GI50 at 48 h [11] [µg/mL] | IC50 [12] [µM] | GI50 at 48 h [13] [µg/mL] | GI50 at 48 h [14] [µg/mL] | Activity (Leishmania amazonensis) | IC50 (Leishmania major [15]) [µM] | selectivity ratio [16] |
| --- | --- | --- | --- | --- | --- | --- | --- | --- | --- | --- | --- | --- | --- | --- | --- | --- | --- |
| CN(C)CCNc1nccn2c(-c3ccncc3)c(-c3ccc(F)cc3)nc12 | 1.6 | 34 (≈ 90.3 µM) | 8 (≈ 21.3 µM) | 8 (≈ 21.3 µM) | 101 | 1.6 | 52 (≈ 138 µM) | 2.9 | 0.52 | 35.3 | 24 (≈ 63.8 µM) | 57.8 | 14 (≈ 37.2 µM) | 19 (≈ 50.5 µM) |  |  |  |
| Fc1ccc(-c2nc3c(NCCN4CCOCC4)nccn3c2-c2ccncc2)cc1 | 2.7 | 20 (≈ 47.8 µM) | 27 (≈ 64.5 µM) | 19 (≈ 45.4 µM) | 47.8 | 2.4 | 39 (≈ 93.2 µM) | 2.9 | 0.62 | 16.5 | 28 (≈ 66.9 µM) | 40.3 | 21 (≈ 50.2 µM) | 36 (≈ 86 µM) |  |  |  |
| Clc1cccc(-c2c(-c3ccccc3)nc3cnccn23)c1 |  |  |  |  |  | 3.5 |  |  |  | 14.5 |  | 51.5 |  |  |  |  |  |
| CN(C)CCNc1nccn2c(I)c(-c3ccccc3)nc12 | > 10 | 13 (≈ 31.9 µM) | 4 (≈ 9.82 µM) | 9 (≈ 22.1 µM) | 31.9 | 2.8 | 20 (≈ 49.1 µM) | 1.3 | > 10 | 24.2 | 12 (≈ 29.5 µM) | 68.6 | 5 (≈ 12.3 µM) | 4 (≈ 9.82 µM) |  |  |  |
| COc1ccc(-c2c(-c3ccccc3)nc3cnccn23)cc1 |  |  |  |  |  | 3.5 |  |  | > 10 | 17.4 |  | 60.2 |  |  |  |  |  |
| c1ccc(-c2nc3cnccn3c2-c2ccncc2)cc1 | 3.3 |  |  |  |  | 7.7 |  |  | 1.3 | 20.1 |  | 154 |  |  | inactive | 2.7 | 57 |
| CN(C)c1nccn2c(I)c(-c3ccc(F)cc3)nc12 | > 10 | 25 (≈ 65.4 µM) | > 125 | 3 (≈ 7.85 µM) | 99.4 |  | 40 (≈ 105 µM) |  | > 10 | > 100 | 22 (≈ 57.6 µM) |  | > 125 | > 125 |  |  |  |
| CN(C)CCNc1nccn2c(I)c(-c3ccc(F)cc3)nc12 | > 10 | 9 (≈ 21.2 µM) | 4 (≈ 9.41 µM) | 5 (≈ 11.8 µM) | 18.8 | 1.4 | 13 (≈ 30.6 µM) | 0.8 | > 10 | 24.7 | 6 (≈ 14.1 µM) | 33.8 | 43 (≈ 101 µM) | 4 (≈ 9.41 µM) |  |  |  |
| CN(C)CCNc1nccn2c(-c3ccncc3)c(-c3ccccc3)nc12 | 1.6 | 40 (≈ 112 µM) | 6 (≈ 16.7 µM) | 6 (≈ 16.7 µM) | 86.5 | 0.9 | 47 (≈ 131 µM) | 1.3 | 0.51 | 68.8 | 32 (≈ 89.3 µM) | 64.9 | 15 (≈ 41.8 µM) | 27 (≈ 75.3 µM) |  |  |  |
| Fc1ccc(-c2nc3c(NCCN4CCOCC4)nccn3c2I)cc1 | > 10 | > 125 | > 125 | > 125 | > 268 | 33.3 | > 125 | > 95.6 | > 10 | 2.8 | 73 (≈ 156 µM) | 93.2 | > 125 | > 125 | inactive | 0.2 | 466 |
| CCOC(=O)c1ccc(-c2c(-c3ccccc3)nc3cnccn23)cc1 |  |  |  |  |  | 2.9 |  |  | > 10 | 17.5 |  | 49.8 |  |  |  |  |  |
| Ic1c(-c2ccccc2)nc2c(NCCN3CCOCC3)nccn12 | > 10 | 121 (≈ 269 µM) | 22 (≈ 49 µM) | 29 (≈ 64.5 µM) | 236 | 3 | 47 (≈ 105 µM) | 22.3 | > 10 | 10.6 | 33 (≈ 73.4 µM) | 31.4 | 18 (≈ 40.1 µM) | 179 (≈ 398 µM) |  |  |  |
| c1ccc(-c2nc3cnccn3c2-c2ccccc2)cc1 |  |  |  |  |  | 1.6 |  |  | > 10 | 26.2 |  | 41.4 |  |  |  |  |  |
| Clc1cc(Cl)cc(-c2c(-c3ccccc3)nc3cnccn23)c1 |  |  |  |  |  | 3.4 |  |  | > 10 | 10.3 |  | 35.6 |  |  |  |  |  |
| O=c1[nH]cc(F)c(=O)[nH]1 [FLUOROURACIL] |  | 0.3 (≈ 2.31 µM) | 0.4 (≈ 3.08 µM) | 0.3 (≈ 2.31 µM) |  |  | 1 (≈ 7.69 µM) |  |  |  | 0.4 (≈ 3.08 µM) |  | 0.9 (≈ 6.92 µM) | 0.7 (≈ 5.38 µM) |  |  |  |
| CN(C)c1nccn2c(-c3ccncc3)c(-c3ccccc3)nc12 | 2.4 | 70 (≈ 222 µM) | 56 (≈ 178 µM) | 32 (≈ 101 µM) | 155 | 4.6 | 90 (≈ 285 µM) | 5 | 0.48 | 31.3 | 50 (≈ 159 µM) | 144 | 48 (≈ 152 µM) | 84 (≈ 266 µM) | inactive | 9.4 | 15.3 |
| c1ccc(-c2nc3c(NCCN4CCOCC4)nccn3c2-c2ccncc2)cc1 | 3.3 |  |  |  |  | 2.2 |  |  | 2.4 | 23.5 |  | 51.7 |  |  |  |  |  |
| O=[N+]([O-])c1ccc(-c2c(-c3ccccc3)nc3cnccn23)cc1 |  |  |  |  |  | 4.2 |  |  | > 10 | 27.6 |  | 114 |  |  |  |  |  |
| CN(C)c1nccn2c(I)c(-c3ccccc3)nc12 | > 10 | 47 (≈ 129 µM) | 38 (≈ 104 µM) | 3 (≈ 8.24 µM) | 35.7 | 4.3 | 39 (≈ 107 µM) | 5.3 | > 10 | 6.8 | 44 (≈ 121 µM) | 29.2 | 16 (≈ 43.9 µM) | > 125 |  |  |  |
| CN(C)c1nccn2c(-c3ccncc3)c(-c3ccc(F)cc3)nc12 | 2.1 | > 125 | > 125 | 52 (≈ 156 µM) | > 375 | 6.6 | > 125 | > 58.6 | 0.99 | 6.4 | 77 (≈ 231 µM) | 42 | > 125 | > 125 | inactive | 0.8 | 52.5 |
| N=C(N)c1ccc(OCCCCCOc2ccc(C(=N)N)cc2)cc1 [PENTAMIDINE] |  |  |  |  |  | 33.2 |  |  |  | 4.6 |  | 153 |  |  |  | 3 | 50.9 |
